The structures appear in SMILES notation. The source made the active and inactive calls. The rule behind the calls is not given here.

Series [1] has as its system PC-12. Description: Phosphorylation of eukaryotic initiation factor 2 alpha (eIF2alpha) in PC12 cells, + = Phosphorylation. It counts as functional, cell-based. The conditions noted are these: Rattus norvegicus. The gist of the method: (§1)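 Cells treated with drug at 15 μM for 2 h. Extracts western blotted with anti-phospho-Ser51 eIF2α antibody. Tro is the positive control and DMSO the negative control. Scored +, ± or −.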

Series [2] concerns PC-12. Description: Concentration required for 50% inhibition of cell proliferation in PC12 cells using sulforhodamine B assay. As to conditions: Rattus norvegicus. Type of series: functional, cell-based. In short, it runs like this:
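Sulforhodamine B proliferation assay; cells exposed to drug for 5 days across 0.5 to 100 μM. IC50 is the concentration giving 50% inhibition of proliferation.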

A short description of series [3]: Partition coefficient (logP). It counts as physicochemical. The conditions noted are these: octanol/water.
Series [4] concerns PC-12. Description: Tested for the intracellular Ca+2 release in PC12 cells; + = Release. Type of series: functional, cell-based. As to conditions: Rattus norvegicus. The gist of the method: (§2)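 Fluo-4-loaded cells treated with drug at 80 μM for 10 min and monitored for Ca2+ release from intracellular stores. Clotrimazole is the positive control. Scored +, ± or −.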
For series [5], the system named is PC-12. Description: Phosphorylation of eukaryotic initiation factor 2 alpha (eIF2alpha) in PC12 cells, - = No phosphorylation. It counts as functional, cell-based. The conditions noted are these: Rattus norvegicus. The gist of the method: as §1
Series [6] has as its system PC-12. Description: Tested for the intracellular Ca+2 release in PC12 cells; - = No release. It counts as functional, cell-based. As to conditions: Rattus norvegicus. In short, it runs like this: as §2
Series [7] deals with PC-12. Description: Phosphorylation of eukaryotic initiation factor 2 alpha (eIF2alpha) in PC12 cells, +/- = Insignificant phosphorylation. As to conditions: Rattus norvegicus. Type of series: functional, cell-based. The gist of the method: as §1
Series [8] relates to PC-12. Description: Tested for the intracellular Ca+2 release in PC12 cells; +/- = Insignificant release. Type of series: functional, cell-based. The conditions noted are these: Rattus norvegicus. The gist of the method: as §2

On to `O=C1NC(=O)/C(=C/c2ccc(OCC3CCC3)cc2)S1`, for which the Activity result in series [1] and in series [4] was “Phosphorylation” in each case. The same molecule returned an IC50 in series [2] of 13 µM. Besides, the logP in series [3] (read-out: logP) was 2.54.

Take `CCC(C)(C)Oc1ccc(/C=C2\SC(=O)NC2=O)cc1`: the Activity entry in series [1] and in series [4] was “Phosphorylation” each time. In addition, inhibition in series [2] was half-maximal at 15 µM (IC50). The logP in series [3] (read-out: logP) is 3.49.

As for `CCC(C)(C)Oc1ccc(CC2SC(=O)NC2=O)cc1` (stereo unspecified), the Activity entry in series [1] and in series [4] was “Phosphorylation” in each case. The molecule further had an IC50 in series [2] of 23 µM. In addition, in series [3] (read-out: logP), the logP was 3.76.

Take `COc1ccc(CC2SC(=O)NC2=O)cc1` (stereo unspecified): the Activity result in series [5] and in series [6] was “Not toxic” each time. In addition, the concentration for half-maximal inhibition (IC50) in series [2] is above 100 µM. Also, the logP in series [3] (read-out: logP) turned out to be 1.91.

On to `CCCOc1ccc(/C=C2\SC(=O)NC2=O)cc1`, for which the Activity result in series [7] and in series [8] was “+/-” throughout. The same molecule returned an IC50 in series [2] of 7 µM. Also, in series [3] (read-out: logP), the logP is 2.69.

As to `O=C1NC(=O)C(Cc2ccc(OCC3CCCCC3)cc2)S1` (stereo unspecified), the Activity result was “+/-” in series [7] and “Release” in series [4]. For the same molecule, the IC50 in series [2] amounted to 26 µM. In addition, the logP in series [3] (read-out: logP) was 3.94.

As for `O=C1NC(=O)C(Cc2ccc(OCC3CCCCO3)cc2)S1` (stereo unspecified), the Activity result in series [5] and in series [6] was “Not toxic” throughout. Besides, the IC50 in series [2] was above 100 µM. In addition, the logP in series [3] (read-out: logP) amounted to 2.29.

Take `O=C1NC(=O)/C(=C/c2ccccc2)S1`: the Activity entry in series [5] and in series [6] was “Not toxic” in each case. Besides, the IC50 in series [2] was above 100 µM. Moreover, in series [3] (read-out: logP), the logP is 1.71.

`CCOc1ccc(CC2SC(=O)NC2=O)cc1` (stereo unspecified): the results for the Activity result in series [7] and in series [6] were “+/-” and “Not toxic”, respectively. The same molecule registered an IC50 in series [2] above 100 µM. Besides, the logP in series [3] (read-out: logP) is 2.43.

For `O=C1N=C(O)S/C1=C\c1ccc(OCC2CCCCO2)cc1` (stereo unspecified), the Activity result in series [1] and in series [4] was “Phosphorylation” in each case. In series [2], this molecule displayed an IC50 of 22 µM. Moreover, the logP in series [3] (read-out: logP) was found to be 2.02.

As to `O=C1NC(=O)C(Cc2ccc(O)cc2)S1` (stereo unspecified) [GLITAZONE], the Activity entry is “+/-” in series [7] and “Not toxic” in series [6]. The same molecule yielded an IC50 in series [2] above 100 µM. Further, in series [3] (read-out: logP), the logP turned out to be 1.32.

Regarding `O=C1NC(=O)C(Cc2ccc(OCC3CCC3)cc2)S1` (stereo unspecified), the Activity result in series [5] was “Not toxic”; in series [4], “Release”. The same molecule yielded an IC50 in series [2] above 100 µM. The logP in series [3] (read-out: logP) was found to be 2.81.

Take `CCCOc1ccc(CC2SC(=O)NC2=O)cc1` (stereo unspecified): the results for the Activity result in series [7] and in series [6] were “+/-” and “Not toxic”, respectively. Further, the midpoint of inhibition in series [2], the IC50, lay at 45 µM. Also, in series [3] (read-out: logP), the logP stood at 2.96.

In the case of `O=C1NC(=O)C(Cc2ccccc2)S1` (stereo unspecified), the Activity result in series [5] and in series [6] was “Not toxic” in each case. Further, in series [2], the IC50 is above 100 µM. In series [3] (read-out: logP), the logP came out at 1.99.

Take `O=C1NC(=O)C(Cc2ccc(OCC3CC3)cc2)S1` (stereo unspecified): the Activity result in series [5] and in series [6] was “Not toxic” in each case. The molecule further registered an IC50 in series [2] above 100 µM. In series [3] (read-out: logP), the logP amounted to 2.26.

Take `O=C1NC(=O)C(Cc2ccc(OCC3CCCC3)cc2)S1` (stereo unspecified): the Activity result in series [1] and in series [4] was “Phosphorylation” each time. For the same molecule, in series [2], the IC50 came to 25 µM. Also, the logP in series [3] (read-out: logP) came to 3.38.

On to `CC(C)COc1ccc(CC2SC(=O)NC2=O)cc1` (stereo unspecified), for which the Activity result in series [5] is “Not toxic”; in series [4], “Release”. In series [2], this molecule came in with an IC50 of 25 µM. In addition, in series [3] (read-out: logP), the logP amounted to 3.36.

In the case of `O=C1NC(=O)/C(=C/c2ccc(O)cc2)S1`, the Activity result in series [5] and in series [6] was “Not toxic” each time. The molecule further yielded an IC50 in series [2] of 20 µM. The logP in series [3] (read-out: logP) came out at 1.05.

Turning to `O=C1NC(=O)/C(=C/c2ccc(OCC3CCCC3)cc2)S1`, the logP in series [3] (read-out: logP) came to 3.21.

As for `Cc1c(C)c2c(c(C)c1O)CCC(C)(COc1ccc(CC3SC(=O)NC3=O)cc1)O2` (stereo unspecified) [TROGLITAZONE], the result in series [1] and in series [4] was Active. In series [2], this molecule yielded an IC50 of 15 µM. For the same molecule, the logP in series [3] (read-out: logP) turned out to be 4.46.

For the molecule `O=C1NC(=O)C(Cc2ccc(OCc3ccccc3)cc2)S1` (stereo unspecified), the Activity result in series [5] and in series [6] was “Not toxic” each time. In addition, the IC50 in series [2] is above 100 µM. For the same molecule, in series [3] (read-out: logP), the logP came out at 3.67.

Take `COc1ccc(/C=C2\SC(=O)NC2=O)cc1`: the Activity entry in series [5] and in series [6] was “Not toxic” each time. In addition, inhibition in series [2] was half-maximal at 23 µM (IC50). Also, in series [3] (read-out: logP), the logP was determined as 1.63.

With `CC1(COc2ccc(CC3SC(=O)NC3=O)cc2)CCCCC1` (stereo unspecified) [CIGLITAZONE], the outcome in series [1] and in series [4] was Active. Moreover, in series [2], the IC50 turned out to be 20 µM. For the same molecule, the log partition coefficient (logP) in series [3] was 5.07.

On to `O=C1NC(=O)/C(=C/c2ccc(OCC3CC3)cc2)S1`, for which the Activity entry is “+/-” in series [7] and “Not toxic” in series [6]. Moreover, half-maximal inhibition in series [2] (IC50) was put at 23 µM. Further, the logP in series [3] (read-out: logP) is 1.99.

For `Cc1c(C)c2c(c(C)c1O)CCC(C)(COc1ccc(/C=C3/SC(=O)NC3=O)cc1)O2` (stereo unspecified), the Activity result in series [1] and in series [4] was “Phosphorylation” throughout. In series [2], this molecule registered a concentration for half-maximal inhibition (IC50) of 5 µM. In series [3] (read-out: logP), the logP was determined as 5.31.

Take `O=C1N=C(O)S/C1=C\c1ccc(OCC2CCCC2)cc1`: the Activity entry in series [1] and in series [4] was “Phosphorylation” in each case. Besides, in series [2], it took 10 µM to reach half-maximal inhibition (IC50).

With `CCOc1ccc(/C=C2\SC(=O)NC2=O)cc1`, the values for the Activity result in series [7] and in series [6] were “+/-” and “Not toxic”, respectively. In series [2], half-maximal inhibition (IC50) was put at 27 µM. Moreover, in series [3] (read-out: logP), the logP was 2.16.

As to `O=C1NC(=O)/C(=C/c2ccc(OCc3ccccc3)cc2)S1`, the logP in series [3] (read-out: logP) worked out at 3.4.

On to `O=C1N=C(O)S/C1=C\c1ccc(OCc2ccccc2)cc1`, for which the Activity entry in series [5] and in series [6] was “Not toxic” in each case. The IC50 in series [2] is 15 µM.

For `O=C1N=C(O)S/C1=C\c1ccc(OCC2CCCCC2)cc1`, the Activity entry in series [1] and in series [4] was “Phosphorylation” each time. Moreover, the IC50 in series [2] was determined as 14 µM. In addition, the logP in series [3] (read-out: logP) was found to be 3.66.

As for `CC(C)COc1ccc(/C=C2\SC(=O)NC2=O)cc1`, the results for the Activity result in series [7] and in series [6] were “+/-” and “Not toxic”, respectively. The molecule further displayed an IC50 in series [2] of 16 µM. The logP in series [3] (read-out: logP) is 3.09.

Usually IC50 stands for the concentration needed to halve the response being measured. By logP is commonly meant the decadic logarithm of the partition coefficient of the neutral form, usually between octanol and water.

Values taken from ChEMBL document CHEMBL1148253, “Structure-activity requirements for the antiproliferative effect of troglitazone derivatives mediated by depletion of intracellular calcium” (Bioorg Med Chem Lett, 2004).
